Source: PubChem (Johns Hopkins Ion Channel Center)
Sampled rows, rich in hits. Any-hit rate of the full collection: about 2.9%.
TRPC4 act = TRPC4 (mouse) channel activation; Q9QUQ5; HEK293 TRPC4beta/mu-opioid, Fluo4 calcium fluorescence; hits give high values; B-score at 10 µM; 0.49% of 310,000 active; AID 2237;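 active = B-score above 5 SD of library B-scores, and initial fluorescence ratio not above library mean plus 5 SD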;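 note: positive B-score marks a calcium rise read as TRPC4 activation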
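Assay system – TRPC4beta and mu-opioid receptor HEK293 stable cells · Measured by – Fluo4 fluorescence, kinetic · Schedule – dye loading 45 min room temperature, 110 s kinetic read · Read-out – B-scored integrated calcium fluorescence ratio · Controls – buffer and maximal DAMGO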
TRPC4 inh = TRPC4 (mouse) channel inhibition; Q9QUQ5; HEK293 TRPC4beta/mu-opioid, DAMGO-evoked Fluo4 calcium flux; hits give low values; B-score at 10 µM; 0.39% of 300,000 active; AID 2247;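 active = B-score over 3 SD under the library average, no early fluorescence shift, positive overall ratio signal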
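Assay system – HEK293 line stably carrying TRPC4beta and mu-opioid receptor · Doses – single dose · Detection – Fluo4 calcium-dye fluorescence, kinetic read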
Kir21 block = inhibitors of mouse Kir2.1 inward-rectifier potassium channel. HEK293-Kir2.1, FluxOR thallium flux fluorescence; hits give low values. B-score at 10 µM. 0.85% of 310,000 active. AID 1672;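 active = fluorescence ratio B-score at or below minus 3 SD of library scores, with starting-brightness B-score within 2 SD, cut at about -4.2 in these data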;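 note: channel flux triggered by added potassium and thallium sulfate stimulus; B-score of peak minus minimum fluorescence over baseline after thallium stimulus; more negative B-score means stronger Kir2.1 block with less thallium influx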
TRPC4 potent = TRPC4 (mouse) allosteric potentiation. 0.42% of 310,000 active. Q9QUQ5. B-score at 10 µM. HEK293 TRPC4beta/mu-opioid, DAMGO EC20, Fluo-4 Ca2+ flux; hits give high values;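 active = B-score of calcium response area above 5 SD of library B-scores, with initial fluorescence ratio within 5 SD of library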;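 note: B-score of integrated fluorescence ratio over time as area under calcium response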
TRPC6 activator = activates the mouse TRPC6 cation channel. Q61143. HEK293-TRPC6 membrane potential dye fluorescence; hits give high values. B-score at 10 µM. 0.13% of 310,000 active. AID 2550;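 active = B-score of the integrated fluorescence ratio above library mean plus 3 SD, and starting fluorescence ratio within library mean plus 5 SD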;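 note: higher score means more depolarization so channel activation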
Target sequence (Q61143 whole entry, looked up): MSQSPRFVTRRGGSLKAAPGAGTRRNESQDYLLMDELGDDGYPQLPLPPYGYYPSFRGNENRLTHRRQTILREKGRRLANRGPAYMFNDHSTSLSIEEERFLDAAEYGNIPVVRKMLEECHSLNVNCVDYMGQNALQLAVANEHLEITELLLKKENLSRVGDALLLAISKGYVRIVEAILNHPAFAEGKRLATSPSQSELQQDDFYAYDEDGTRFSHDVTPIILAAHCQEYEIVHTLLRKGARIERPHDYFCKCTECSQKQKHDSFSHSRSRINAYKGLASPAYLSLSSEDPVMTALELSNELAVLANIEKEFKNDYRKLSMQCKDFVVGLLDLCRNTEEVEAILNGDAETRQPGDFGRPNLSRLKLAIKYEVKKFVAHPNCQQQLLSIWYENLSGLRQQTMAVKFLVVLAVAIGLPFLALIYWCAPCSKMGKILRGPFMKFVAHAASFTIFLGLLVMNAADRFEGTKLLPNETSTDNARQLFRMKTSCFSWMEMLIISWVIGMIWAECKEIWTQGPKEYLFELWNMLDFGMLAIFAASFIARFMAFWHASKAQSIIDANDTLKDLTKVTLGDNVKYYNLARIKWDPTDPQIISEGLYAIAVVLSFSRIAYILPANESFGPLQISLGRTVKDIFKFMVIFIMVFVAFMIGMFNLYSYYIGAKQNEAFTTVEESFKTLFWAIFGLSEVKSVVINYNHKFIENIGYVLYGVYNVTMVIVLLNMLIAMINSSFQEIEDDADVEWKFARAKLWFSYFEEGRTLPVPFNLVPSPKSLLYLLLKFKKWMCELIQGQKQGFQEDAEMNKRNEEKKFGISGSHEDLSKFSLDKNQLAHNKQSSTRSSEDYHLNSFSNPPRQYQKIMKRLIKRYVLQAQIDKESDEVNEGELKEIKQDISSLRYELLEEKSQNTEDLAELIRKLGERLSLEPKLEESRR
TRPC6 inh = blocks the mouse TRPC6 cation channel. B-score at 10 µM. Q61143. HEK293-TRPC6, membrane potential dye, ACh-evoked depolarization; hits give low values. AID 2553. 1.1% of 310,000 active;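 active = B-score under library mean minus 3 SD, initial fluorescence not abnormally high, positive integrated signal ratio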;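 note: B-score derived from integrated fluorescence ratio over the kinetic read; more negative B-score means stronger inhibition of depolarization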
TRPC4 spec 2 = second selectivity test of TRPC6 inhibitors: effect on mouse TRPC4; shares compounds with TRPC6 inh; HEK293 TRPC4/MOR, membrane potential dye fluorescence; channel activated by saturating DAMGO dose; inhibition, % at 10 µM; 42% of 920 active; AID 2776;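 active = compounds whose fluorescence signal differed from control wells by over 3 SD, either direction, in both duplicate plates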
TRPC4 spec = mouse TRPC4 off-target activity of TRPC6 inhibitors; shares compounds with TRPC6 inh; HEK293 TRPC4/mu-opioid, membrane potential fluorescence; activity change, negative = inhibition, % at 10 µM; 61% of 920 active; AID 2777;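 active = rise or fall in signal beyond 3 SD of buffer-only wells in both replicate plates, either sign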;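 note: integrated kinetic ratio of fluorescence range over baseline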
HEK293 MPD ctr 2-1 = second counter-screen for TRPC6 inhibitors: parental HEK293 cells | AID 2779 | signal change vs control, % at 10 µM | parental HEK293 membrane potential dye fluorescence; maximal acetylcholine challenge after compound addition | shares compounds with TRPC6 inh | 31% of 920 active;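 active = membrane potential signal moving either way by over 3 SD of the maximum-effect control, in both duplicate plates, meaning non-specific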
HEK293 MPD ctr-1 = checks TRPC6 inhibitor effects in parental HEK293 cells | shares compounds with TRPC6 inh | parental HEK293 membrane potential dye fluorescence | membrane potential signal change, % at 10 µM | 60% of 920 active | AID 2780;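 active = membrane potential signal shifting up or down by more than 3 SD of buffer-only wells, on both duplicate plates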
HEK293 MPD ctr-2 = parental HEK293 nonspecific activity of TRPC6 modulators. membrane potential signal change, % at 10 µM. membrane potential dye fluorescence. shares compounds with TRPC6 inh. 51% of 2,400 active;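 active = membrane potential signal moves up or down beyond 5 SD from buffer-only wells, on both duplicate plates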
HEK293 MPD ctr 2-2 = parental HEK293 nonspecific activity of TRPC6 modulators, second screen. shares compounds with TRPC6 inh. inhibition, % at 10 µM. 14% of 2,400 active. AID 488926. membrane potential dye fluorescence; after compound, maximal acetylcholine stimulation;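 active = membrane potential signal drops by more than 5 SD from the mean control signal, in both duplicate plates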;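 note: plate controls were acetylcholine ECmax control wells for no effect and buffer only wells for full effect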
TRPC4 ctr mod = mouse TRPC4 off-target activity of TRPC6 modulators; shares compounds with TRPC6 inh; 69% of 2,400 active; percent change from control (negative = decrease, positive = increase), % at 10 µM; HEK293 TRPC4/mu-opioid, membrane potential fluorescence;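 active = membrane potential signal moved up or down beyond 5 SD of buffer control wells, in both duplicate plates, actives on both sides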;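 note: plate controls were assay buffer wells for no effect and DAMGO maximal-effect wells for full effect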
TRPC4/MOR inh 2 = second check of whether TRPC6 modulators also affect mouse TRPC4 | shares compounds with TRPC6 inh | HEK293 TRPC4/mu-opioid, membrane potential dye fluorescence; stimulated with maximal-effect DAMGO | inhibition, % at 10 µM | 55% of 2,400 active;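 active = drop in membrane potential signal beyond 5 SD of the control wells in both duplicate plates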;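 note: TRPC4 counter screen for TRPC6 hits run under conditions tuned for TRPC6 not TRPC4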
TRPC6 block conf = mouse TRPC6 inhibitor confirmation | shares compounds with TRPC6 inh | HEK293-TRPC6, membrane potential dye, ACh-evoked depolarization | inhibition, % at 10 µM | 43% of 3,300 active | AID 488960;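 active = fluorescence ratio falls more than 5 SD below the full-stimulation control mean, in both duplicate runs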;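 note: integrated fluorescence ratio of peak minus minimum over baseline after agonist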
TRPC6 act conf = mouse TRPC6 activator confirmation | shares compounds with TRPC6 inh | HEK293-TRPC6 membrane potential dye fluorescence, FDSS | activation, % at 10 µM | 11% of 2,800 active;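 active = ratio signal rise beyond 5 SD above unstimulated control wells' mean, seen in both duplicate runs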;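 note: plate controls were buffer EC0 wells for no effect and acetylcholine ECmax response for full effect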
* = called active by the depositor; i = inactive; nt = not tested or not shown.

SMILES	TRPC4 act	TRPC4 inh	Kir21 block	TRPC4 potent	TRPC6 activator	TRPC6 inh	HEK293 MPD ctr-2	HEK293 MPD ctr 2-2	TRPC4 ctr mod	TRPC4/MOR inh 2	TRPC6 block conf	TRPC6 act conf	others
COc1cccc2oc3ccc(C#CC4(N)CCCCC4)cc3c(=O)c12	i	i	-1.84	i	i	-10.8*	nt	nt	nt	nt	i	i	TRPC4 spec 2=68.5%*;TRPC4 spec=i;HEK293 MPD ctr 2-1=237.0%*;HEK293 MPD ctr-1=i
Brc1ccc2cccnc2c1	i	i	-0.91	i	i	i	nt	nt	nt	nt	nt	nt
COC(=O)c1ccc(OC)c(OC2CCCC2)c1	i	i	1.39	i	i	i	nt	nt	nt	nt	nt	nt
COc1ccc(Nc2cc(C)nc3ccccc23)cc1	i	-6*	-3.96	i	i	-5.09*	-131.5%*	i	-21.0%*	48.5%*	i	i
O=C(NCCCn1ccnc1)c1ccc(Cl)cc1[N+](=O)[O-]	i	i	-1.49	i	i	i	nt	nt	nt	nt	nt	nt
COc1cc(C(=O)NC(c2ccccc2)c2ccccc2)cc(OC)c1C	i	i	0.6	i	i	i	nt	nt	nt	nt	nt	nt
Cc1nc(N2CCN(C)CC2)c2sc(=S)n(-c3ccccc3)c2n1	i	i	-0.8	i	i	i	nt	nt	nt	nt	nt	nt
Cc1nn2c(NCCOCCO)c3c(nc2c1-c1ccccc1)CCC3	i	i	0.26	i	i	i	nt	nt	nt	nt	nt	nt
CCOC(=O)c1c(NC(=O)c2ccc(C)cc2)sc2c1CC(C)(C)OC2	i	i	0.97	i	i	i	nt	nt	nt	nt	nt	nt
N=c1c(C(=O)NC2CCCCC2)cc2c(=O)n3ccccc3nc2n1CC1CCCO1 (centres undefined)	i	i	1.07	i	i	i	nt	nt	nt	nt	nt	nt
COc1ccccc1OCC(=O)OCC(=O)Nc1sccc1C(N)=O	i	i	-0.5	i	i	-5.42*	i	i	i	i	i	i
Cc1nnc(NC(=O)CSc2nnc(Cc3cccn3C)n2-c2cccc(C(F)(F)F)c2)s1	i	i	0.66	i	i	i	nt	nt	nt	nt	nt	nt
COc1ccc(Cn2c(-c3ccccc3)nc3c(c(=O)c4ccccc4n3C)c2=O)cc1	i	i	1.49	i	i	i	nt	nt	nt	nt	nt	nt
Cn1nc([N+](=O)[O-])nc1N1CCN(c2ccc(F)cc2)CC1	i	i	1.01	i	i	-7*	nt	nt	nt	nt	i	i	TRPC4 spec 2=i;TRPC4 spec=i;HEK293 MPD ctr 2-1=i;HEK293 MPD ctr-1=i
CCOC(=O)/C(=C/c1ccc(N2CCC(c3ccccc3)=N2)cc1)C(C)=O	i	i	-1.38	i	14*	i	582.5%*	i	51.0%*	i	i	43.0%*
CC(C)C(O)(C#CCN1CCCCC1)c1ccccc1 (centres undefined)	i	i	0.09	i	i	-6.64*	nt	nt	nt	nt	70.9%*	nt	TRPC4 spec 2=i;TRPC4 spec=4.9%*;HEK293 MPD ctr 2-1=-61.0%*;HEK293 MPD ctr-1=7.8%*
Cc1oc(-c2ccc(Cl)cc2)nc1CN1CCC(C(=O)N2CCc3ccccc3C2)CC1	i	i	-1.8	15*	14.3*	i	201.5%*	i	32.0%*	61.5%*	i	80.0%*
Cc1ccc(O)c(Nc2c3ccccc3nc3ccccc23)c1	i	i	-3.65	i	i	-5.59*	-92.0%*	i	-18.5%*	60.0%*	i	i
Cn1c(=O)[nH]c(=O)c2c1nc(NCCCO)n2CCOc1ccccc1	i	i	0.05	i	i	i	nt	nt	nt	nt	nt	nt
CCCn1c(=N)c(C#N)cc2c(=O)n3ccccc3nc21	i	i	-1.22	i	i	-8.26*	-260.5%*	i	-44.5%*	44.0%*	37.5%*	i
Cc1c(Cl)cccc1NC(=O)CNc1ccccc1F	i	i	-0.03	i	i	i	nt	nt	nt	nt	nt	nt
CCOC(=O)Nc1ccc2c(c1)N(C(=O)CCN1CCN(C)CC1)c1ccccc1S2	i	i	0.51	i	i	i	nt	nt	nt	nt	nt	nt
OC(COC(c1ccccc1)c1ccccc1)CN1CCN(c2cccc(Cl)c2)CC1 (centres undefined)	i	i	0.65	i	i	i	nt	nt	nt	nt	nt	nt
COc1cc(/C=C(\C#N)C(=O)c2c[nH]c3ccccc23)cc(OC)c1O	i	i	-1.05	i	24.4*	i	255.5%*	i	72.5%*	i	i	88.0%*
CCCN1CCN(c2nc(-c3cccs3)nc3ccccc23)CC1	i	i	-0.34	i	i	-6.06*	-63.5%*	i	-15.0%*	52.0%*	i	i
NS(=O)(=O)c1cc(C(=O)NC2CCSc3ccccc32)ccc1Cl (centres undefined)	i	i	-0.2	i	12.6*	i	122.5%*	i	32.0%*	i	i	70.5%*
